In brackets after ≈: the same amount, converted by molar mass. Activity calls are given as the source filed them. The rule behind the calls is not given here.
Key:
[1] = system: Mycobacterium tuberculosis; assay: Antimycobacterial activity against Mycobacterium bovis BCG assessed as growth inhibition at 0.5 to 100 ug/ml by microplate alamar blue assay; assay type: functional, organism-based; conditions: variant bovis BCG
Procedure, shortened: (§1)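 Strains obtained from ATCC. Tested by microplate alamar blue assay. Compounds made up as 10 mg/mL DMSO stocks, then serially diluted in 7H9GC medium. Final test concentrations were 100, 50, 25, 10, 5, 1 and 0.5, each in triplicate. Experiments were run twice, and mean percent growth inhibition is reported.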

[2] = system: Mycobacterium tuberculosis; assay: Antimycobacterial activity against Mycobacterium bovis BCG assessed as growth inhibition at 100 ug/ml by microplate alamar blue assay; assay type: functional; conditions: variant bovis BCG, read-out: GI; procedure, shortened: as §1
[3] = system: Mycobacterium tuberculosis; assay: Antimycobacterial activity against Mycobacterium bovis BCG assessed as growth inhibition at 10 ug/ml by microplate alamar blue assay; assay type: functional; conditions: variant bovis BCG, read-out: GI; procedure, shortened: as §1
[4] = system: Mycobacterium tuberculosis; assay: Antimycobacterial activity against Mycobacterium bovis BCG assessed as growth inhibition at 50 ug/ml by microplate alamar blue assay; assay type: functional; conditions: variant bovis BCG, read-out: GI; procedure, shortened: as §1
[5] = system: Mycobacterium tuberculosis; assay: Antimycobacterial activity against Mycobacterium bovis BCG by microplate alamar blue assay; assay type: functional; conditions: variant bovis BCG
[6] = system: Mycobacterium tuberculosis; assay: Antimycobacterial activity against Mycobacterium bovis BCG assessed as growth inhibition at 1 ug/ml by microplate alamar blue assay; assay type: functional; conditions: variant bovis BCG, read-out: GI; procedure, shortened: as §1
[7] = system: Mycobacterium tuberculosis; assay: Antimycobacterial activity against Mycobacterium bovis BCG assessed as growth inhibition at 0.5 ug/ml by microplate alamar blue assay; assay type: functional; conditions: variant bovis BCG, read-out: GI; procedure, shortened: as §1

SMILES | growth inhibition (GI) [1] | inhibition of growth at 100 µg/mL [2] [%] | also measured
O=c1[nH]c(=O)n([C@H]2C[C@H](F)[C@@H](CO)O2)cc1C(F)(F)F | inactive |  | 
CCc1cn([C@H]2C[C@H](N=[N+]=[N-])[C@@H](CO)O2)c(=O)[nH]c1=O |  | 95 | inhibition of growth at 10 µg/mL [3]: 85%; inhibition of growth at 50 µg/mL [4]: 95%; MIC50 [5]: 1 µg/mL (≈ 3.56 µM); inhibition of growth at 1 µg/mL [6]: 50%
[N-]=[N+]=N[C@H]1C[C@H](n2cc(Cl)c(=O)[nH]c2=O)O[C@@H]1CO |  | 50 | 
[N-]=[N+]=N[C@H]1C[C@H](n2cc(F)c(=O)[nH]c2=O)O[C@@H]1CO | inactive |  | 
Cc1cn([C@H]2C[C@H](N)[C@@H](CO)O2)c(=O)[nH]c1=O [3-AMINO- 3-DEOXYTHYMIDINE] |  | 50 | 
N[C@@H]1CONC1=O [CYCLOSERINE] |  | 100 | inhibition of growth at 10 µg/mL [3]: 100%; inhibition of growth at 50 µg/mL [4]: 100%; MIC50 [5]: 1 µg/mL (≈ 9.79 µM); inhibition of growth at 1 µg/mL [6]: 50%
[N-]=[N+]=N[C@H]1C[C@H](n2cc(Br)c(=O)[nH]c2=O)O[C@@H]1CO |  | 50 | 
CO[C@H]1/C=C/O[C@@]2(C)Oc3c(C)c(O)c4c(O)c(c(/C=N/N5CCN(C)CC5)c(O)c4c3C2=O)NC(=O)/C(C)=C\C=C\[C@H](C)[C@H](O)[C@@H](C)[C@@H](O)[C@@H](C)[C@H](OC(C)=O)[C@@H]1C [RIFAMPIN] |  |  | inhibition of growth at 0.5 µg/mL [7]: 100%
CCc1cn([C@H]2CC[C@@H](CO)O2)c(=O)[nH]c1=O | inactive |  | 
CCc1cn([C@H]2C[C@H](I)[C@@H](CO)O2)c(=O)[nH]c1=O | inactive |  | 
CCc1cn([C@H]2C[C@@H](O)[C@@H](CO)O2)c(=O)[nH]c1=O | inactive |  | 
CCc1cn([C@H]2C[C@H](F)[C@@H](CO)O2)c(=O)[nH]c1=O |  | 40 | 

— ChEMBL document CHEMBL1938355, “Antimycobacterial activities of 5-alkyl (or halo)-3'-substituted pyrimidine nucleoside analogs” (Bioorg Med Chem Lett, 2012)
